The source made the active and inactive calls.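 The calls were made as follows, unless noted: active = duplicate-averaged activation above buffer control mean plus 5 SD of those controls; inactive = the rest.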
Tests used:
[1] = thallium flux activation in parental CHO cells, counter-screen for KCNQ1 potentiator project (AID 493006); settings: parental CHO-K1 cells, FluxOR thallium flux, at 10 µM; hits give high values;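 as to activation: fluorescence ratio of max minus min over baseline after K+ and Tl+ depolarization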
Outline: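 Material: untransfected host CHO-K1 cells with FluxOR thallium dye. Timing: overnight 37 °C plating, 90 min RT dye, 20 min compound. Detection: kinetic FluxOR fluorescence, 10 s baseline, 110 s after stimulus. Read-out basis: max-minus-min fluorescence over baseline, percent of buffer-to-R-L3 span. Replicates: duplicate wells per compound, percent values averaged.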

[2] = biological target: Potassium voltage-gated channel subfamily KQT member 1 (Homo sapiens) (UniProt P51787); assay: KCNQ1 potassium channel potentiators, confirmation, FluxOR thallium flux, CHO cells, duplicates (AID 493007;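 active = potentiation averaged over duplicate wells exceeding buffer-only control mean by more than 3 SD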;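 as to outcome: cells depolarized by a potassium plus thallium sulfate stimulus after compound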); settings: KCNQ1 cell line, FluxOR thallium flux fluorescence, at 10 µM; hits give high values, % of reference activator effect, buffer zero
Outline: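 Test system – KCNQ1-expressing CHO cell line · Incubation – FluxOR dye loading 90 min, compound exposure 20 min, room temperature · Detection – FluxOR Tl+ flux fluorescence, 10 s baseline plus 110 s recording · Controls – buffer-only wells as 0% and R-L3 activator as 100%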

[3] = biological target: Potassium voltage-gated channel subfamily KQT member 2 (Rattus norvegicus) (UniProt O88943); assay: rat KCNQ2 channel potentiation, selectivity assay for KCNQ1 potentiator project, KCNQ2-CHO-K1 cells (AID 493009;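 active = mean duplicate potentiation above the buffer control mean plus 5 SD of buffer wells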;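 also: assay conditions were tuned for KCNQ1 rather than KCNQ2 modulators; signal is max minus min fluorescence divided by baseline after thallium stimulus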); settings: FluxOR thallium flux fluorescence, at 10 µM; hits give high values, scaled: buffer 0, activator control 100
[4] = biological target: Potassium voltage-gated channel subfamily KQT member 1 (Homo sapiens) (UniProt P51787); assay: KCNQ1 channel current potentiators, confirmation, orthogonal assay for KCNQ1 potentiator project, IonWorks patch clamp, KCNQ1-CHO cells (AID 493184;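 active = current rise at least 3 SD above the untreated control mean in each of two repeat wells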); settings: automated patch clamp current, at 10 µM; hits give high values
Outline: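 Read-out: Percent current increase versus pre-compound level | Assay system: CHO cells carrying KCNQ1 | Measured by: Automated perforated-patch electrophysiology | Medium: External bath solution at pH 7.4 | Dosing: One dose, 10 µM final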

Chain of Potassium voltage-gated channel subfamily KQT member 1 (Homo sapiens) (P51787 whole entry, looked up): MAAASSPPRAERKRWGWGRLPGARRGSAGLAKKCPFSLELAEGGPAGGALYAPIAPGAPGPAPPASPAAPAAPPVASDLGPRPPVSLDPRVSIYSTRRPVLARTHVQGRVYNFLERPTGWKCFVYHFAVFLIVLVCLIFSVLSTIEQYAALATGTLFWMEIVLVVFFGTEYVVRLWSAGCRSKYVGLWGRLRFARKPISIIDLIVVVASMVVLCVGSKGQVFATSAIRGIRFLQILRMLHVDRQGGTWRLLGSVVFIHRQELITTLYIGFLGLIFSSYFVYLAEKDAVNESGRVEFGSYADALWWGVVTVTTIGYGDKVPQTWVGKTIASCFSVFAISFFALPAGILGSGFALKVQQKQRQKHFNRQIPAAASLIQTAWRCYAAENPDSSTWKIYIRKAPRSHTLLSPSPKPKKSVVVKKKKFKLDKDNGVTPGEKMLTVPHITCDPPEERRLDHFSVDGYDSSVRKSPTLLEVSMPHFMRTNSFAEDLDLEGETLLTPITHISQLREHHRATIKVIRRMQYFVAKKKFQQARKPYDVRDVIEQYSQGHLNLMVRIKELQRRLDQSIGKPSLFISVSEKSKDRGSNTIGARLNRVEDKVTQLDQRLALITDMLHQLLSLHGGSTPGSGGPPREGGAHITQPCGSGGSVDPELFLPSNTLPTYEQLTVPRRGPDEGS
Chain of Potassium voltage-gated channel subfamily KQT member 2 (Rattus norvegicus) (O88943 whole entry, looked up): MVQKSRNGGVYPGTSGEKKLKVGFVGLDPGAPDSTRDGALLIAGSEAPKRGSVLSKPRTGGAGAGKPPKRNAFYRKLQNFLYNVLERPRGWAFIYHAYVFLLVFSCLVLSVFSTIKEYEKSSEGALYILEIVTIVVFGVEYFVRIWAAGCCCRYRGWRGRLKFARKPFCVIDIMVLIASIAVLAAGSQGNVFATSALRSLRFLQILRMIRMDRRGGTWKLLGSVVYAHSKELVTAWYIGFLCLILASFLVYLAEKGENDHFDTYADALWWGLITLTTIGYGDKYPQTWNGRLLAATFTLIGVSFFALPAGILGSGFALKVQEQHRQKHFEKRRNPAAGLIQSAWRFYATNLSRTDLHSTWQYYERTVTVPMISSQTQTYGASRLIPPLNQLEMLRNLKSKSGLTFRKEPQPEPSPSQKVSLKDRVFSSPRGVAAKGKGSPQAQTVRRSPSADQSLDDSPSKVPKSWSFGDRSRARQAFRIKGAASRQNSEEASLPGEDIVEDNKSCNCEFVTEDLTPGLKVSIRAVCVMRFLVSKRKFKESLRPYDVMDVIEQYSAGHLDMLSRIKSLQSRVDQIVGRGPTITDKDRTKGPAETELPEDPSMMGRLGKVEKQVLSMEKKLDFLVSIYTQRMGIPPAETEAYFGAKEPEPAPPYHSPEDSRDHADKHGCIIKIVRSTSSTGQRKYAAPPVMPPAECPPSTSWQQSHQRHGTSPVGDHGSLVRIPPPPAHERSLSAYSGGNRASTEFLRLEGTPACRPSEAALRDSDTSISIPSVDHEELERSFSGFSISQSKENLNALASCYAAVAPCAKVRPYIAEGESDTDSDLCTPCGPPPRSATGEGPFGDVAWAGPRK

Compound | outcome [1] | outcome [2] | outcome [3] | outcome [4] | activation [1] | potentiation [2] | potentiation [3]
C=C(C)CNC(=O)c1ccc(OC2CCN(C(=O)COC)CC2)cc1 | inactive | inactive | inactive | inactive | – | – | –
COc1ccc(N2CCN(S(=O)(=O)c3ccc(OC)c(C(=O)N4CCCCC4)c3)CC2)cc1 | inactive | inactive | inactive | inactive | – | – | –
CCCCC(=O)N(c1ccc(OCC)cc1)C1C=CS(=O)(=O)C1 (stereo not given) | inactive | inactive | inactive | inactive | – | – | –
CCCN1CCC(NC(=S)Nc2cccc(Cl)c2Cl)CC1 | inactive | inactive | inactive | inactive | – | – | –
ON/C=N/C(=S)Nc1ncc(C(F)(F)F)cc1Cl | – | – | – | inactive | 264% (active) | 69% (active) | 218% (active)
O=C(NC(=S)Nc1ccc(N2CCCCC2)c(Cl)c1)c1cccs1 | – | – | – | inactive | 138% (active) | 120% (active) | 232% (active)
C=CCOc1ccc(/C=C2\SC(=S)N(NS(=O)(=O)c3ccc(C)cc3)C2=O)cc1 | – | – | – | inactive | 447% (active) | 444% (active) | 852% (active)
COc1ccc(OCC(=O)Nc2cccc(C(C)=O)c2)cc1 | inactive | inactive | inactive | inactive | – | – | –
CCC1(c2ccccc2)NC(=S)N(c2ccc(C)c(C)c2)N1 (stereo not given) | – | – | – | inactive | 542% (active) | 271% (active) | 572% (active)
O=C1C(C2=C(O)c3ccccc3C2=O)=Nc2ccccc21 | – | – | – | inactive | 225% (active) | 61% (active) | 238% (active)
Cc1ccc(S(=O)(=O)n2cccc2CO)cc1 | inactive | inactive | inactive | inactive | – | – | –
O=C(O)c1cnn(-c2ccccc2)c1-c1ccncc1 | – | – | – | inactive | 145% (active) | 84% (active) | 202% (active)
Cc1ccccc1NC(=O)C(=O)NNC(=O)COc1ccc2ccccc2c1 | – | – | – | inactive | 232% (active) | 93.5% (active) | 300% (active)
Cc1cccc2sc(N(CCCN(C)C)C(=O)CCS(=O)(=O)c3ccccc3)nc12 | inactive | inactive | inactive | inactive | – | – | –
Fc1ccc2nc(Nc3nc4c(F)cccc4s3)sc2c1 | – | – | – | inactive | 144% (active) | 69.5% (active) | 180% (active)
CC(C)c1nc2oc3c(NCC4CCCO4)ncnc3c2c2c1COC(C)(C)C2 (stereo not given) | inactive | inactive | inactive | inactive | – | – | –
O=C(NC(=S)N1CCN(Cc2ccc3c(c2)OCO3)CC1)c1cccc(Br)c1 | – | – | – | inactive | 314% (active) | 123% (active) | 349% (active)
Cc1csc(NC(=S)NC(=O)c2ccccc2)n1 | inactive | – | – | inactive | – | 32% (active) | 156% (active)
O=C(O)CCCN1C(=O)C2C3c4ccccc4C(c4ccccc43)[C@@H]2C1=O (stereo not given in full) | inactive | inactive | inactive | inactive | – | – | –
CCNC(=S)/N=C(\N)Nc1nc(C)c2cc(C)ccc2n1 | inactive | inactive | inactive | inactive | – | – | –

Compound | outcome [1] | outcome [2] | outcome [3] | outcome [4] | activation [1] | potentiation [2] | potentiation [3]
COC(=O)C1=C(C)Nc2nnnn2C1c1ccc(Cl)cc1Cl (stereo not given) | inactive | inactive | inactive | inactive | – | – | –
CCC1CCCCN1S(=O)(=O)c1ccc(NC(=O)c2cccnc2)cc1 (stereo not given) | inactive | inactive | inactive | inactive | – | – | –
O=S(=O)(NCCOc1ccccc1)c1ccc2ccccc2c1 | inactive | inactive | inactive | inactive | – | – | –
Cc1ccc(C2c3c(-c4ccccc4O)n[nH]c3C(=O)N2Cc2ccncc2)cc1 (stereo not given) | inactive | inactive | inactive | inactive | – | – | –
O=C(Cn1c(=O)oc2ccccc21)N1CCN(c2ccc(N3CCOCC3)nn2)CC1 | inactive | inactive | inactive | inactive | – | – | –
CC(=O)c1ccc(OCc2cc(C(=O)N3CC[C@@H]4CCCC[C@H]4C3)no2)cc1 | – | – | – | inactive | 144% (active) | 49% (active) | 160% (active)
COC(=O)c1cc2c(ccc3ccccc32)oc1=O | inactive | inactive | inactive | inactive | – | – | –
Cc1ccc(C(=O)OCC(=O)N(C)c2ccccc2)cc1C | – | – | – | inactive | 397% (active) | 252% (active) | 405% (active)
CC1CCN(C(=S)NC(=O)c2ccc(C(C)(C)C)cc2)CC1 | – | – | – | inactive | 165% (active) | 85.5% (active) | 284% (active)
CCCN(CCC)C(=S)NC(=O)c1ccc(-c2ccccc2)cc1 | – | – | – | inactive | 436% (active) | 248% (active) | 556% (active)
Cc1ccc(C)c(NC(=S)NC(=O)c2cncc(Br)c2)c1 | inactive | – | inactive | inactive | – | 18.5% (active) | –
Cc1ccc(-c2nc(N)s[n+]2-c2ccccc2)cc1 | – | – | – | inactive | 187% (active) | 157% (active) | 155% (active)
C=CCn1c(=S)[nH]c2scc(-c3cccs3)c2c1=O | – | – | – | inactive | 620% (active) | 274% (active) | 554% (active)
CCC1CCC2(CC1)NC(CO)(CO)CO2 (stereo not given) | inactive | inactive | inactive | inactive | – | – | –
O=C(NN=C1CCCCCC1)c1cc(-c2ccccc2)nc2ccccc12 | inactive | inactive | inactive | inactive | – | – | –
CC(C)Cc1ccc(C(C)C(=O)Nc2ccc(O)cc2)cc1 (stereo not given) | inactive | inactive | inactive | inactive | – | – | –
COc1ccc(CCC(=O)NCCOc2ccc(C)cc2)cc1 | inactive | inactive | inactive | inactive | – | – | –
COc1cc(/C=N/Nc2snc(SC)c2C#N)ccc1O | inactive | inactive | inactive | inactive | – | – | –
CCC(=O)NC(=Nc1nc2ccccc2s1)NC(=O)CC | inactive | inactive | inactive | inactive | – | – | –
C(=N\NC(=Nc1ccccc1)c1ccccn1)/c1ccccn1 | inactive | inactive | inactive | inactive | – | – | –

Compound | outcome [1] | outcome [2] | outcome [3] | outcome [4] | activation [1] | potentiation [2] | potentiation [3]
CN(C)c1nc(=Nc2cccc(Cl)c2)ss1 | – | – | – | inactive | 312% (active) | 119% (active) | 273% (active)
CNC(=O)c1cc(-c2ccc(Cl)cc2)n(-c2ccccc2)n1 | inactive | inactive | inactive | inactive | – | – | –
Oc1c(N=NC(=S)Nc2ccccc2F)c2ccccc2n1Cc1ccc(F)cc1 | inactive | – | inactive | inactive | – | 19.5% (active) | –
CCC(C)(C)NC(=O)C(c1ccncc1)N(Cc1cccs1)C(=O)Cn1nnc2ccccc21 (stereo not given) | inactive | inactive | inactive | inactive | – | – | –
CCCn1c(N)c(C(=O)CSc2nc(C)nc3sc(C)c(C)c23)c(=O)[nH]c1=O | – | – | – | inactive | 166% (active) | 23% (active) | 194% (active)
O=C(C1=C(O)C(=O)N(CC2CCCO2)C1c1ccc(Cl)cc1Cl)c1ccco1 (stereo not given) | inactive | inactive | inactive | inactive | – | – | –
CCOc1ccc(CCNC(=O)CSc2nc3ncc(Cl)cc3[nH]2)cc1OCC | inactive | inactive | inactive | inactive | – | – | –
O=C(CN1CCN(Cc2ccc(F)cc2Cl)C1=O)NCCc1ccccc1 | inactive | inactive | inactive | inactive | – | – | –
Cc1cc(/C=N/NC(=O)c2nn(C)cc2Cl)c(C)n1-c1cccc(Br)c1 | inactive | inactive | inactive | inactive | – | – | –
Cc1ccc(-n2[nH]c(C)c(/C=N/N3C(=O)c4cccc5cccc(c45)C3=O)c2=O)cc1 | – | – | – | inactive | 153% (active) | 86% (active) | 225% (active)
CC(Sc1n[nH]c(N)n1)C(=O)NC1CCCCC1C (stereo not given) | – | – | – | inactive | 152% (active) | 37% (active) | 172% (active)
O=C(COC(=O)c1cc(S(=O)(=O)N2CCOCC2)ccc1O)NCCc1ccccc1 | inactive | inactive | inactive | inactive | – | – | –
Cc1cc(Cl)ccc1OCC(=O)N/N=C1\CC2C=CCC12 (stereo not given) | inactive | inactive | inactive | inactive | – | – | –
O=C(NC(=S)N1CCCc2ccccc21)c1ccccc1 | inactive | inactive | – | inactive | – | – | 148% (active)
COc1ccccc1N1C(=NC(=O)C(C)Oc2ccccc2)SC2CS(=O)(=O)CC21 (stereo not given) | inactive | inactive | inactive | inactive | – | – | –
O=c1c(-c2ccc(Cl)cc2)[n+]([O-])c2ccccc2n1O | – | inactive | – | inactive | 190% (active) | – | 184% (active)
O=C(NC(=S)Nc1ccccn1)c1cc(-c2ccccc2)nc2ccccc12 | inactive | – | inactive | inactive | – | 18% (active) | –
CCCN(CCC)C(=S)NC(=O)c1ccc(Cl)cc1Cl | – | – | – | inactive | 470% (active) | 204% (active) | 448% (active)
CCC(CC)C1=NN2C(=N)/C(=C\c3cc(C)n(-c4cccc(C)c4)c3C)C(=O)N=C2S1 | inactive | inactive | inactive | inactive | – | – | –
CC(=O)Nc1ccc(/C=N/N2C(=O)NC(C)(c3ccc(OC(F)F)cc3)C2=O)cc1 (stereo not given) | – | – | – | inactive | 219% (active) | 100% (active) | 234% (active)
